Assay results reported in paper PMC6487859 (Journal of the American Chemical Society, 2018).

Tests used:
[1] = molecular target: PKN3 at C840 (Homo sapiens, UniProt Q6P5Z2); assay: CITe-Id, HeLa S3 lysates, THZ1-DTB; assay type: binding; details: competition with 2 μM THZ1-DTB
How it was run: (§1)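 Precleared on streptavidin resin 1 h at 4 °C, split four ways. DMSO or rising test-compound doses for 1 h at RT, then 2 µM desthiobiotin probe at 4 °C for 18 h. Urea denaturation, DTT/IAA, tryptic digest. Streptavidin-enriched probe peptides were iTRAQ-labelled for RP-SAX-RP LC–MS/MS. Slope of reporter ratios (vs DMSO) against concentration scored each cysteine. Hits exceeded 2 SD over the mean of 527 sites; biological replicates.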

[2] = molecular target: protein kinase C theta (PRKCQ) at C661 (Homo sapiens, UniProt Q04759); assay: CITe-Id, HeLa S3 lysates, THZ1-DTB; assay type: binding; details: competition with 2 μM THZ1-DTB
protein kinase C theta (PRKCQ) at C661, sequence (Q04759 whole entry): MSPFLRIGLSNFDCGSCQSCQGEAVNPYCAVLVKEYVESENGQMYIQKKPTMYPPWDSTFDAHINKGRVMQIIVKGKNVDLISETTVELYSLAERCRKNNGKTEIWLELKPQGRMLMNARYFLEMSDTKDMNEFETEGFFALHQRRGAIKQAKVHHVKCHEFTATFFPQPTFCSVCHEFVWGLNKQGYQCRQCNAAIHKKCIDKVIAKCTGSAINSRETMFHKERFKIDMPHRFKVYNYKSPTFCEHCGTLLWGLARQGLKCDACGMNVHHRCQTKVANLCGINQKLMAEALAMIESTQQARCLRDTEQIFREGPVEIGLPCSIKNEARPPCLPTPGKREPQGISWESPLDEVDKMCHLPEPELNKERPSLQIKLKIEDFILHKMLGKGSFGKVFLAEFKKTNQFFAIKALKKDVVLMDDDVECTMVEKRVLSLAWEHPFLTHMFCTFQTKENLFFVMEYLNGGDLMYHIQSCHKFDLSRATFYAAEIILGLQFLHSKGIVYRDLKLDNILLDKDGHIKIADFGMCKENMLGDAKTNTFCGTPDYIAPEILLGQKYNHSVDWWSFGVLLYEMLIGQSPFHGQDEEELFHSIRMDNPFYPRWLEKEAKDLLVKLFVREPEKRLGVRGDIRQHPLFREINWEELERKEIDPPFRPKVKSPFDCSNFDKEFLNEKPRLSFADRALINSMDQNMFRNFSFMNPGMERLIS
How it was run: as §1

[3] = molecular target: glycogen synthase kinase 3B (GSK3B) at C14 (Homo sapiens, UniProt P49841); assay: CITe-Id, HeLa S3 lysates, THZ1-DTB; assay type: binding; details: competition with 2 μM THZ1-DTB
glycogen synthase kinase 3B (GSK3B) at C14, sequence (P49841 whole entry): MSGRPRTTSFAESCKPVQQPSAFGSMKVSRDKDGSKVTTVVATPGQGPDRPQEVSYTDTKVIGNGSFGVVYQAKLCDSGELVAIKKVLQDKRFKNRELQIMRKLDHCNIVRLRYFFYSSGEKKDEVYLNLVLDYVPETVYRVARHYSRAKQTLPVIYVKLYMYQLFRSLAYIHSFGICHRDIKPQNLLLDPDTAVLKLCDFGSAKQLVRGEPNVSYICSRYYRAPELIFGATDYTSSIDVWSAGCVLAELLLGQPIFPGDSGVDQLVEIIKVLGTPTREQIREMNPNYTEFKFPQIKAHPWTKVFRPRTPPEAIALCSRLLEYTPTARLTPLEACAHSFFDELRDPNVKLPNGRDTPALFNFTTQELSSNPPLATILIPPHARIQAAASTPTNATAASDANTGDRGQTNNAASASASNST
How it was run: as §1

[4] = molecular target: T1, CYP1B1 (Homo sapiens, UniProt Q16678); assay: CITe-Id, HeLa S3 lysates, THZ1-DTB; assay type: binding; details: competition with 2 μM THZ1-DTB
T1 sequence (Q16678 1-543): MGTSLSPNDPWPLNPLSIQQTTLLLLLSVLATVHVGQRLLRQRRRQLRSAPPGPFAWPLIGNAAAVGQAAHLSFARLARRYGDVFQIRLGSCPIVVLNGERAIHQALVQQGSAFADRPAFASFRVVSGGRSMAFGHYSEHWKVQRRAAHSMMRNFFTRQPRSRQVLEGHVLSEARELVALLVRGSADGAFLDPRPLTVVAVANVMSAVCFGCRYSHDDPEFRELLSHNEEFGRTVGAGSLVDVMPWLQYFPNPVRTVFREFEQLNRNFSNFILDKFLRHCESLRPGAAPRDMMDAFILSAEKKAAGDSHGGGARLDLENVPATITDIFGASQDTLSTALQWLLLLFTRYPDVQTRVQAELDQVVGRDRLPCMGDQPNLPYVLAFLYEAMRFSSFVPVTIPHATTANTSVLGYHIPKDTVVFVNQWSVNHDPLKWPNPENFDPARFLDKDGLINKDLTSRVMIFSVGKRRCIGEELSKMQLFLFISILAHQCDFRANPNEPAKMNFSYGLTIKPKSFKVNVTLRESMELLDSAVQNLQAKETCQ
How it was run: as §1

[5] = molecular target: T2, PKN3 (Homo sapiens, UniProt Q6P5Z2); assay: in vitro PKN3 kinase assay; assay type: biochemical; details: for time-dependent inhibition of PKN3: fixed inhibitor concentration 1 μM, preincubation 0 to 120 min
T2 sequence (Q6P5Z2 whole entry): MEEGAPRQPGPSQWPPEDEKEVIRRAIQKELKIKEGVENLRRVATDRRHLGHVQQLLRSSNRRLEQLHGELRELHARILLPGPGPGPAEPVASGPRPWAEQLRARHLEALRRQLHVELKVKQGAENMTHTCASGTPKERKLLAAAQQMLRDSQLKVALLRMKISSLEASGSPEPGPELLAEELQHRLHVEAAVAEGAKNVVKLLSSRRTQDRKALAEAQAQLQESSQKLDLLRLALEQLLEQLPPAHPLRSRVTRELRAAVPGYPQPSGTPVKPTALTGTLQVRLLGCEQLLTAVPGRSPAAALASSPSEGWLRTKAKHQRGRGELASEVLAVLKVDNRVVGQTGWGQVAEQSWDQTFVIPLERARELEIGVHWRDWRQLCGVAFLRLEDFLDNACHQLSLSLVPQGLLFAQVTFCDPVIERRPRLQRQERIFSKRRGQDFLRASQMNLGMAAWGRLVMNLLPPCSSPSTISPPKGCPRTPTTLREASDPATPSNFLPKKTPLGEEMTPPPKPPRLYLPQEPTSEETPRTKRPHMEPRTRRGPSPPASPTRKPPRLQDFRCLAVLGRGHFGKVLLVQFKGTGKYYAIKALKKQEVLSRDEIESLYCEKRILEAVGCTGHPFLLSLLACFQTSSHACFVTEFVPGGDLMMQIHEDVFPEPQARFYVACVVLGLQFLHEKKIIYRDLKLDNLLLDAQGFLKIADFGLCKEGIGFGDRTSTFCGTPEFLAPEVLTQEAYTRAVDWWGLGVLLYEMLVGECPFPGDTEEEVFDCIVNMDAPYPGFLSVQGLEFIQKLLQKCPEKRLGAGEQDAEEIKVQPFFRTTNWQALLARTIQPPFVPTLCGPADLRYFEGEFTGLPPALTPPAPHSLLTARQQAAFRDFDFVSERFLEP
How it was run: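 Enzyme was preincubated with test compound 30 min, then reacted 30 min at RT with 68 µM ATP plus 1 µCi [γ-32P]ATP. TCA stop, phosphocellulose capture, phosphoric-acid washes, scintillation counting. IC50 came from a 7-point dose-response. Time course used 1 µM compound with 0–120 min preincubation.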

[6] = molecular target: T3, PRKCQ (Homo sapiens, UniProt Q04759); assay: SelectScreen kinase assay; assay type: biochemical; details: 10-dose titration
T3 sequence (Q04759 whole entry): as the sequence (Q04759 whole entry) above

[7] = molecular target: T4, CDK7 (Homo sapiens, UniProt P50613); assay: target engagement pulldown, live HeLa S3 cells, THZ1-DTB; assay type: cell-based; details: 4 h, Western blot
T4 sequence (P50613 2-346 limits assumed): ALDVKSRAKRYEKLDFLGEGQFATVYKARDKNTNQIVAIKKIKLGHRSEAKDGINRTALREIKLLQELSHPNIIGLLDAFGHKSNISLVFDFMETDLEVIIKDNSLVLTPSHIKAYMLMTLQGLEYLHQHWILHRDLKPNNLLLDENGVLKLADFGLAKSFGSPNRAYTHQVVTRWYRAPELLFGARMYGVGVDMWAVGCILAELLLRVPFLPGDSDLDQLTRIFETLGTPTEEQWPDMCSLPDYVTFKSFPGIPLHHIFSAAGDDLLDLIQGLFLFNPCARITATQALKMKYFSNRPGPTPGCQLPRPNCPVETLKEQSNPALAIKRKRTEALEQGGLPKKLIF
T4 sequence (P51946 whole entry partner): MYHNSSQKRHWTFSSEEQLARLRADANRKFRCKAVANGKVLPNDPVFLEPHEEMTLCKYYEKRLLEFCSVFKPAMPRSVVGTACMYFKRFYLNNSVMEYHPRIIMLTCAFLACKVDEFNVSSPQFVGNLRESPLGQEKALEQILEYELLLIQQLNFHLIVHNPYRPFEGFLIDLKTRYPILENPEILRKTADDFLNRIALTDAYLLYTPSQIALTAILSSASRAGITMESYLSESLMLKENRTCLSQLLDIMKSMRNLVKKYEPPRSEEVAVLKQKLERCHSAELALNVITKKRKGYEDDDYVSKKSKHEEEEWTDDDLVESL
T4 sequence (P51948 whole entry partner): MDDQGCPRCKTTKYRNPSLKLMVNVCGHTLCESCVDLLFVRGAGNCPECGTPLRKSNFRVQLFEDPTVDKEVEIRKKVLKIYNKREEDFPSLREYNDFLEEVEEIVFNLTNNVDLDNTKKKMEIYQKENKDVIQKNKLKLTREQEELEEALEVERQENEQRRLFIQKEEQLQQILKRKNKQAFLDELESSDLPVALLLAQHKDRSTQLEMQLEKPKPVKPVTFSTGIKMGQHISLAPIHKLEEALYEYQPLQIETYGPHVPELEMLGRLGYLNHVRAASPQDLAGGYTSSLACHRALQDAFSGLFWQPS

[8] = molecular target: T4, CDK7; assay: CITe-Id, HeLa S3 lysates, THZ1-DTB; assay type: binding; details: competition with 2 μM THZ1-DTB
How it was run: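 Aliquots pretreated with DMSO or increasing test compound concentrations for 1 h at RT, then 2 μM desthiobiotin probe for 18 h at 4 °C. Denatured, reduced, alkylated, trypsin-digested; probe peptides streptavidin-enriched, iTRAQ-labelled, LC–MS/MS. Cysteine reporter ratios versus the DMSO channel were regressed against concentration, and the slope was taken as the dose response.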

[9] = molecular target: CDK12 (Homo sapiens, UniProt Q9NYV4); assay: CITe-Id, HeLa S3 lysates, THZ1-DTB; assay type: binding; details: competition with 2 μM THZ1-DTB
How it was run: as §1

[10] = molecular target: CDK13 (Homo sapiens, UniProt Q14004); assay: CITe-Id, HeLa S3 lysates, THZ1-DTB; assay type: binding; details: competition with 2 μM THZ1-DTB
How it was run: as §1

[11] = tested on: cysteine residues across the proteome; assay: CITe-Id proteome-wide, HeLa S3 lysates; assay type: binding, human
How it was run: as §1

[12] = molecular target: T2, PKN3; assay: PKN3 in vitro phosphorylation of candidate substrate synthetic peptides; assay type: biochemical; details: pretreatment 1 μM for 30 min
How it was run: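 Recombinant PKN3 (25 ng) was preincubated with test compound at 1 μM for 30 min. Reactions ran 1 h at 37 °C and were stopped with 1% acetic acid. Peptides were desalted and read by MALDI TOF/TOF. Percent phosphorylation was inferred from the loss of unphosphorylated signal against a no-ATP control; four replicates.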

[13] = molecular target: T2, PKN3; assay: target engagement pulldown, live HeLa S3 cells, THZ1-DTB; assay type: cell-based; details: 4 h, Western blot
[14] = molecular target: T3, PRKCQ; assay: as above; assay type: cell-based; details: 4 h, Western blot
[15] = tested on: CDK12/13; details: live HeLa S3 cells, 4 h; cyclin K as proxy

PKN3 at C840, sequence (Q6P5Z2 whole entry): as the sequence (Q6P5Z2 whole entry) above

Row | SMILES | competitive dose-response at PKN3 C840 [1] | competitive dose-response at PRKCQ C661 [2] | competitive dose-response at GSK3B C14 [3] | competitive dose-response at CYP1B1 [4] | time-dependent inhibition of PKN3 [5] | IC50 ([5]; read-out: IC50 against PKN3, fixed time-point format, 30 min preincubation) [nM] | potency against PRKCQ [6] | competition for CDK7 against THZ1-DTB pulldown [7] | competitive dose-response at CDK7 cysteine [8] | competitive dose-response at CDK12 cysteine [9] | competitive dose-response at CDK13 cysteine [10] | number of cysteine residues with dose-dependent competitive binding [11] | PKN3-mediated phosphorylation of EXOC2 (S432) peptide [12] | PKN3-mediated phosphorylation of LAD1 (S375) peptide [12] | potency against PKN3 relative to THZ1 (fold less potent) ([5]; fixed time-point format) | competition for PKN3 against THZ1-DTB pulldown [13] | competition for PRKCQ against THZ1-DTB pulldown [14] | competition for CDK12/13 against THZ1-DTB pulldown [15]
1 | CN(C)C/C=C/C(=O)Nc1ccc(C(=O)N2CCC[C@@H](Nc3ncc(Cl)c(-c4c[nH]c5ccccc45)n3)C2)cc1 [THZ531] | little or no reactivity | little or no reactivity | gaining some activity | little or no reactivity |  |  |  |  |  |  |  |  |  |  |  |  |  | 
2 | CN(C)C/C=C/C(=O)Nc1ccc(C(=O)Nc2cccc(Nc3ncc(Cl)c(-c4c[nH]c5ccccc45)n3)c2)cc1 [THZ1] | dose-dependent THZ1 competitive binding | dose-dependent THZ1 competitive binding | dose-dependent THZ1 competitive binding |  | time dependent | 72 | weak potency | strong competition | dose-dependent competitive binding | dose-dependent competitive binding | dose-dependent competitive binding | eight | partially blocked | partially blocked |  |  |  | 
3 | CN(C)CCCC(=O)Nc1ccc(C(=O)Nc2cccc(Nc3ncc(Cl)c(-c4c[nH]c5ccccc45)n3)c2)cc1 [THZ1-R] |  |  |  |  | did not show time-dependent inhibition |  |  | competed poorly |  |  |  |  |  |  | more than 50 fold | competed poorly | competed poorly | competed poorly
